Screening data (PubChem BioAssay)
The entries come from a sample that favours hits as a whole.
Myeloid diff 2: compounds promoting myeloid differentiation | ER-HoxA9 myeloid progenitors, lysozyme-GFP differentiation, flow cytometry | 360,000 compounds, 1% hits | calls only at 10 µM;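 active means normalized GFP-positive differentiation at or above the plate's own cutoff, the solvent-only control mean plus 3 SD; inconclusive means no clear call, values can overlap the other calls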;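 further: cells exposed to compound for four days before flow analysis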
Xi reactivation: reactivates the inactive X chromosome in mouse fibroblasts. AID 743238. XiGFP mouse fibroblasts, % GFP-positive cells imaging, 3 d; cells co-treated with 5-aza-dC sensitizer; scaled so ellipticine positive control = 100%. activation, % at 7.58 µM. 360,000 compounds, 0.055% hits;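 active means mean normalized replicate activation at least 10% and every replicate at or above 10%; inconclusive means only one of the two criteria met; inactive means mean below 10% and not all replicates reach 10%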;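 further: 0% = median of on-plate neutral control wells and 100% = ellipticine 6 µM median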
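Assay system: SV40-immortalized XiGFP fibroblast cells, line 68-5-11; buffer or medium: DMEM plus 5-aza-dC sensitizer; compound: one concentration, pinned; timing: compounds 3 days, fix/stain 15 min at room temperature; benchmarks: positive control ellipticine, 6 µM final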
ABCB6 inh 2: inhibitors of human ABC transporter ABCB6; AID 602162; K562-ABCB6 porphyrin accumulation, flow cytometry, 1 h; active compounds read low; Q9NP58; 360,000 compounds, 0.19% hits; fluorescence ratio to DMSO, % at 10 µM;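 active means fluorescence ratio to DMSO below 75%, the collection mean minus 3 SD; inconclusive means too few cells collected in the well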;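 further: signal is porphyrin accumulated inside mitochondria; 100% equals median channel fluorescence of DMSO control wells; lower ratio means ABCB6 inhibition with less porphyrin fluorescence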
Target sequence (Q9NP58 whole entry, looked up): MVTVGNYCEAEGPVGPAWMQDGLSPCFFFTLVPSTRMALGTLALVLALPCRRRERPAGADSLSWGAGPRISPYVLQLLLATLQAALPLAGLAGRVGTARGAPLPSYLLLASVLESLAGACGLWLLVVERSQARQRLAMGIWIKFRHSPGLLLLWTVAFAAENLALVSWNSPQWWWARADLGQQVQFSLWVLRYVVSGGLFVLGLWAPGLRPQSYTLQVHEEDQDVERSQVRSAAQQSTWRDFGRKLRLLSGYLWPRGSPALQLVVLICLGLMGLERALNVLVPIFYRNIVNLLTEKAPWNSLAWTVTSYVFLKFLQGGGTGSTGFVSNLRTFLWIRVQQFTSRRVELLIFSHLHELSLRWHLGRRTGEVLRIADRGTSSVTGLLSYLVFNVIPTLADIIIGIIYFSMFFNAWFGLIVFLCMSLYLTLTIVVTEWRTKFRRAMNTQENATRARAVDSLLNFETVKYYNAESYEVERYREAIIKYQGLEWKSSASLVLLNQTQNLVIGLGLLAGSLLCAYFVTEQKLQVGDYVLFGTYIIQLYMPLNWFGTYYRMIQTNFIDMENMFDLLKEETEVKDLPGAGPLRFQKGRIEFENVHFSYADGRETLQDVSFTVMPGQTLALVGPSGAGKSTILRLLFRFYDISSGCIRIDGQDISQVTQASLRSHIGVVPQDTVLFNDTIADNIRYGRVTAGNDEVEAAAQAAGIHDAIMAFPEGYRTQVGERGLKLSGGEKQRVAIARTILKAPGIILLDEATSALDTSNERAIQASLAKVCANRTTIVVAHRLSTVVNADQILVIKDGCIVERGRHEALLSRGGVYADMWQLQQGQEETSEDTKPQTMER
Myeloid diff: compounds promoting myeloid differentiation. calls only. 2,300 compounds, 2% hits. shares compounds with Myeloid diff 2. ER-HoxA9 myeloid progenitors, GFP/Mac1 double-positive flow;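 active means share of green or green-and-red cells above 9 and 9% in run 1 or 4 and 3% in run 2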
GFP autofluor: counter-screen for myeloid differentiation promoters: compound fluorescence. ER-HoxA9 myeloid progenitors, no estrogen, GFP autofluorescence flow cytometry; vehicle wells 0%, positive control 100%. 2,300 compounds, 7.4% hits. AID 651707. shares compounds with Myeloid diff 2. fluorescence response, % (concentration not given with the values);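 active means over 5% cells positive for green fluorescent reporter, or over 2% positive for both it and APC stain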;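 further: range taken on the double positive population between DMSO and positive control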
* = called active by the depositor; i = inactive; ? = inconclusive; . = no result given; + = active, no number.

SMILES | Myeloid diff 2 | Xi reactivation | ABCB6 inh 2 | Myeloid diff | GFP autofluor
COc1ccc(/C=C/C(=O)Nc2ccc(OC)cc2[N+](=O)[O-])cc1 | i | 0 | 92 | . | .
Brc1ccc(-c2csc3[n+]2CCCCC3)cc1 | + | 0 | 100 | + | 0
O=C(C[C@@H]1C[C@H]2c3cc(NS(=O)(=O)c4ccc(F)cc4)ccc3O[C@H]2[C@H](CO)O1)N1CCCCC1 | . | 0 | . | . | .
OC[C@@H]1[C@@H](c2ccccc2)C2(CN(CC3CC3)C2)N1Cc1cncnc1 | . | 0 | . | . | .
C[C@@H]1CN([C@H](C)CO)C(=O)c2cc(NS(=O)(=O)c3cn(C)cn3)ccc2O[C@@H](C)CCCCO[C@H]1CN(C)S(=O)(=O)c1ccccc1 | . | 0 | . | . | .
CNc1nc(Oc2ccc3sc(C)nc3c2)c2sccc2n1 | i | 0 | 97 | . | .
C[C@H]1CN([C@@H](C)CO)C(=O)Cc2cc(NS(=O)(=O)c3ccccc3)ccc2O[C@H]1CN(C)Cc1ccc(C(=O)O)cc1 | . | 0 | . | . | .
Cc1ccc(S(=O)(=O)N2CCOC2CNC(=O)C(=O)NCc2ccccn2)cc1 (stereo not given) | i | 0 | 100 | . | .
Cc1nn(C(=O)c2nn(C)cc2[N+](=O)[O-])c(C)c1Br | i | 0 | 91 | . | .
O=C(NCC(=O)N(c1cccnc1)C(C(=O)NC1CCCC1)c1cccs1)c1ccco1 (stereo not given) | i | 0 | 102 | i | 67*
COc1cccc(/C=N/NC(=O)c2c(-c3ccccc3)noc2C)c1OC | i | 0 | 103 | . | .
COc1ccc(OC)c(-c2cc(C(=O)Nc3c(C)nn(Cc4ccccc4Cl)c3C)no2)c1 | i | . | 95 | . | .
O=C1CCN(S(=O)(=O)c2ccccc2)CCN1CCOCc1ccccc1 | i | 1 | 109 | . | .
C[C@H]1CN([C@@H](C)CO)C(=O)Cc2cc(NC(=O)C3CCCCC3)ccc2O[C@H]1CN(C)C(=O)NC1CCCCC1 | . | 0 | . | . | .
COc1ccc(C2=NN(S(C)(=O)=O)C(c3cccs3)C2)cc1 (stereo not given) | i | 0 | 99 | . | .
CCCNC(=O)N1CC2(C1)[C@H](c1ccccc1)[C@@H](CO)N2CC1CC1 | . | 0 | . | . | .
CCCNC(=O)Nc1ccc2c(c1)C(=O)N(C)C[C@H](OC)[C@H](C)CN(C(C)=O)[C@H](C)CO2 | . | 0 | . | . | .
CCC(=O)N1C[C@H](O)COC[C@@H]2O[C@H](CC(=O)NCC3CCCCC3)CC[C@H]21 | . | 0 | . | . | .
CCC(C(=O)OCC(=O)N1C(C)CCCC1C)c1ccccc1 (stereo not given) | i | 0 | 251 | i | 0
CN1C(=O)c2cc(NC(=O)C3CC3)ccc2OC[C@H]2O[C@@H](CC(=O)NC3CCC3)CC[C@H]21 | . | 0 | . | . | .
CC(C)(C)c1ccc(S(=O)(=O)N2CC(C(=O)O)Oc3ccc(Cl)cc32)cc1 (stereo not given) | i | 0 | 98 | . | .
CCOC(=O)c1cc(-c2ccccc2)sc1NC(=S)Nc1cc(C)ccn1 | + | . | 94 | i | 0
Cc1ccc(-n2c3c(cc(C(=O)NC4CCSC4=O)c2=O)C(=O)CC(C)(C)C3)cc1 (stereo not given) | i | . | 102 | . | .
CN(C)c1ccc(-c2cc(NC=O)c3ncc(-c4ccc(F)c(Cl)c4)n3c2)cc1 | + | 0 | 115 | i | 1
c1ccc(-n2cc(CN3CCCC3)c(-c3ccc4c(c3)OCO4)n2)cc1 | i | 0 | 96 | . | .
SMILES | Myeloid diff 2 | Xi reactivation | ABCB6 inh 2 | Myeloid diff | GFP autofluor
COc1ccc(NC(=O)Nc2nnc(C(C)(C)C)s2)cc1 | ? | 0 | 97 | . | .
CCn1c(C)cc(/C=C2/SC(=S)NC2=O)c1C | i | 0 | 98 | . | .
CC(C)CC(C(=O)N1CCc2ccccc2C1)N1C(=O)c2ccccc2C1=O (stereo not given) | i | . | 96 | . | .
O=C(NCC[C@H]1CC[C@@H](NC(=O)C2CCC2)[C@H](CO)O1)c1ccc(F)cc1 | . | -1 | . | . | .
COc1cccc(NS(=O)(=O)c2ccc3c(c2)n(C)c(=O)c(=O)n3C)c1 | i | . | 100 | . | .
COc1ccc(CNC(=O)c2cc(S(=O)(=O)N3CCOCC3)cn2C)cc1 | i | 0 | 99 | . | .
COc1ccc(-n2c(N)c(C(=O)NCC3CCCO3)sc2=S)cc1 (stereo not given) | + | . | 104 | i | 0
CCS(=O)(=O)N1CCCCN2[C@H](CO)[C@@H](c3ccc(-c4cccc(C#N)c4)cc3)[C@@H]2C1 | . | 0 | . | . | .
Cn1cnnc1SC1CCCCC1NS(=O)(=O)c1ccccc1 (stereo not given) | i | . | 97 | . | .
O=C(c1ccc([N+](=O)[O-])s1)N1CCc2ccccc2C1 | i | 0 | 100 | . | .
CO[C@@H]1CN(C)C(=O)c2cc(NC(=O)C3CCOCC3)ccc2OC[C@@H](C)N(Cc2cccnc2)C[C@H]1C | . | 0 | . | . | .
CN(C)c1ccc(/C=C/c2ccc3ccccc3[n+]2C)cc1 | . | 0 | 494 | . | .
O=c1[nH]c(COc2ccccc2)nc2ccccc12 | i | 0 | 94 | . | .
CC1=C(C(=O)OCc2ccc3c(c2)OCO3)C(c2ccc(Cl)cc2)NC(=O)N1 (stereo not given) | ? | . | 102 | . | .
COc1cccc(NS(=O)(=O)NC(=O)c2c(C)[nH]c3ccccc23)c1 | i | 0 | 104 | . | .
C[C@H](CO)N1C[C@H](C)[C@H](CN(C)C(=O)c2ccccc2)Oc2ncc(C3=CCCC3)cc2C1=O | . | -1 | . | . | .
C[C@@H]1CN([C@H](C)CO)C(=O)c2cc(C3=CCCCC3)cnc2O[C@@H]1CN(C)S(C)(=O)=O | . | -1 | . | . | .
CCCNC(=O)Nc1ccc2c(c1)OC[C@@H](C)N(Cc1cccnc1)C[C@H](C)[C@@H](OC)CN(C)C2=O | . | 0 | . | . | .
COc1ccc(C2=NN(C(=O)CSc3nc4ncc(Cl)cc4[nH]3)C(c3ccco3)C2)cc1 (stereo not given) | i | 0 | 98 | . | .
O=C(NCC(c1cccs1)N1CCOCC1)c1ccc(OCc2ccccc2)cc1 (stereo not given) | + | 0 | 100 | i | 0
Cc1cc(C)c(C)c(N=Nc2nc3ccccc3n2C)c1C | i | 0 | 95 | . | .
C#CC[N+](CC)(CC)CC#Cc1ccccc1 | + | 0 | 99 | + | 4
S=C(NCCCN1CCOCC1)NCCCN1CCOCC1 | i | 0 | 100 | . | .
COc1ccc(S(=O)(=O)N(C)C[C@H]2OCCCC[C@H](C)Oc3ccc(NS(=O)(=O)c4ccc(Cl)cc4)cc3C(=O)N([C@H](C)CO)C[C@H]2C)cc1 | . | 0 | . | . | .
Nc1cc(Nc2ccccc2)ccn1 | + | 0 | 101 | i | 2
C[C@@H]1CCCCO[C@H](CN(C)S(C)(=O)=O)[C@H](C)CN([C@@H](C)CO)C(=O)c2cc(NC(=O)Nc3ccc(F)cc3)ccc2O1 | . | 0 | . | . | .
O=C(N/N=C/c1ccc(N2CCOCC2)s1)c1ccccc1Cl | i | 0 | 100 | . | .
